The EternaBench riboswitch data

System: MS2 coat protein
Test: apparent Kd, MS2 coat protein; higher = weaker binding; RNA-MaP array; FMN 200 µM where present
Method in brief: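 Stalled E. coli RNA polymerase transcribed the designs on Illumina sequencing-chip clusters. SNAP-549-labelled MS2 coat protein was titrated from 0.7 or 1.5 nM, doubling to 3 µM, without and then with constant ligand, in 100 mM Tris-HCl pH 7.5, 80 mM KCl, 4 mM MgCl2, BSA, DTT, yeast tRNA and Tween-20. Per-cluster binding curves were fitted to green signal normalised to red-channel RNA signal and control-cluster median Fmax. The apparent Kd is the median of the filtered fits.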

[1] = designed as: OFF switch for flavin mononucleotide, no ligand
[2] = ligand present: flavin mononucleotide, designed as: OFF switch for flavin mononucleotide
[3] = designed as: ON switch for flavin mononucleotide, no ligand
[4] = ligand present: flavin mononucleotide, designed as: ON switch for flavin mononucleotide

AGCUGGUGACAGCAUCCAUCAAAACAUGAGGAUCACCCAUGUAGAAGGCUGUACGGUUACCGUACAGAGGAUAUACAAUGAUGU
apparent Kd [1]: 15.2 nM | apparent Kd [2]: 26.2 nM

AUCAGCUCGUCAGGAUAUACGUCACUGCGUCAGCAGUGUGGUAAGAUGACAUGAGGAUCACCCAUGUAGAAGGGACGAGCUGAU
apparent Kd [1]: 6.82 nM | apparent Kd [2]: 15.8 nM

AACUGACAUGAGGAUCACCCAUGUCAGGAUAUGAUAUGUAAAAAAUAAAAAAUACUUAUCAGAAGGGACAUGGA
apparent Kd [1]: 22.7 nM | apparent Kd [2]: 41.3 nM

ACUUGUAAGCAGAAGGCAGUCAUUGUAUUCGUCAUGUAGACAUGAGGAUCACCCAUGUAUAGUACUGAGGAUAUGCAUCGAUAG
apparent Kd [1]: 7.88 nM | apparent Kd [2]: 17.2 nM

CUCCGGCGUGUAGGAUAUGGAUCCGAUUAGGAUCCAGAAGGACAUGAGGAUCACCCAUGUACAUGUAAACAGUCAUCACCGGAC
apparent Kd [1]: 8.66 nM | apparent Kd [2]: 67.6 nM

CGAUGACACAGUCAUCCAAUACGAACAUGAGGAUCACCCAUGUAGGAUAUGCUACUCACAGAGUAGCAGAAGGACAUGUGCCUU
apparent Kd [1]: 41.4 nM | apparent Kd [2]: 182 nM

UUAUGCUUUGAGAAGGUACAAACUACAUAUUGCGCACAUGAGGAUCACCCAUGUUGGUGAAUAAGUAAGGAUAUUAGACUGUGC
apparent Kd [1]: 133 nM | apparent Kd [2]: 102 nM

GAAGCAUGCAUUAACAUGAGGAUCACCCAUGUGAAAACACGUGAGGAUAUCGAUCUGAAGAAGAUCGAGAAGGCACCGUGCUAA
apparent Kd [3]: 8.87 nM | apparent Kd [4]: 7.62 nM

AACUAGCUAGGAUAUACAUGAGGAUCACCCAUGUAAAAAAAAAAAAAAAGAUCAAAAUGUAGAAGGAGCUAGUA
apparent Kd [1]: 106 nM | apparent Kd [2]: 132 nM

UGAGCGACCACAGGAUAUACUUGAGAAGACCGAGUAGAAGGGUGGAAGAGCGUGCAGUGACAUGAGGAUCACCCAUGUGGUUGU
apparent Kd [3]: 107 nM | apparent Kd [4]: 98.4 nM

GGCAAGUCAGGAUAUGCGAAGUCAGGACACACACUGACGAAGCAGAAGGGACAUGAGGAUCACCCAUGUAAGCC
apparent Kd [1]: 31.9 nM | apparent Kd [2]: 19.9 nM

GCGUCUCCUGUCAGGAUAUGCACCGGCUCGCCGGCGUAGAAGGGACAUGAGGAUCACCCAUGUGGUCUACACUU
apparent Kd [2]: 339 nM

GUAUCGUGAGGAUAUCAUGAUUGACUUUUAUUUUGUCAGCGUGAGAAGGCACAUGAGGAUCACCCAUGUGAUUA
apparent Kd [1]: 22.6 nM | apparent Kd [2]: 50.5 nM

CGAUGACAAAGUCAUCGAUAACGAACAUGAGGAUCACCCAUGUAGGAUAUGCUACUCAAAGAGUAGCAGAAGGACAUGUGCCUU
apparent Kd [1]: 34.2 nM | apparent Kd [2]: 284 nM

CGAUACAUGAGGGUCUCCCAUGACAUGAGGAUCACCCAUGUGCAGGAUAUACGUGUGAUGGUAUAGUAGAAGGGCACUCUAUGU
apparent Kd [1]: 29.2 nM | apparent Kd [2]: 36.9 nM

AAUUUCAGAAGAGGAUAUUGACAUGAGGAUCACCCAUGUAUUUGGGAAUGUUUACUGAAUUCUUACAAGAAGGUUUACGAACUU
apparent Kd [1]: 98 nM | apparent Kd [2]: 79.7 nM

AAUUAGGUCACAGGAUAUACAACUUCCAAUGCUGUAGAAGGGUGUCACAUACUUAGCUGACAUGAGGAUCACCCAUGUAUCCAC
apparent Kd [3]: 184 nM | apparent Kd [4]: 70.5 nM

UGCCUGAGGCAAAGCUUUAGGUAUACAUGAGGAUCACCCAUGUAGGAUAUGGUAGGCUUUGCUUACCAGAAGGACAUGUUAAUU
apparent Kd [1]: 19.8 nM | apparent Kd [2]: 54.6 nM

ACGUAUCGUGUAGGAUAUGACCCAGGAAACUGGUCAGAAGGACAUGAGGAUCACCCAUGUAGAGUAUGUUAGGAUGACGUAUGC
apparent Kd [1]: 42.5 nM | apparent Kd [2]: 305 nM

GGAUAGGACAGAGGAUAUACGUGCUAGAGAUACUAGCAAAAUUUCCUCACAUGAGGAUCACCCAUGUAGAAGGCUGACCUAUCG
apparent Kd [1]: 14.9 nM | apparent Kd [2]: 412 nM

AUAGGUUAAGGAGGAUAUAGAGGGAGAAGUACACAUGAGGAUCACCCAUGUAUUUAAUUAGUUUACUAGAAGGCUUAUGAUUGU
apparent Kd [3]: 46.6 nM | apparent Kd [4]: 53.8 nM

AAUGUUUGAUUCCACUUAUACAUGAGGAUCACCCAUGUUAUCGAGGAUAUGCAUUAGAGCGUUUAGCAGAAGGCGAUGUAAUUG
apparent Kd [1]: 7.41 nM | apparent Kd [2]: 20.3 nM

AGUGUCAUCGAGAAGGCCUUGACAUGAGGAUCACCCAUGUUAUAACAUGGGAGGAUAUCGAUGAUACAGCUACGUUUCGUAGCA
apparent Kd [3]: 509 nM | apparent Kd [4]: 46.7 nM

AUGCCUAAUGAGAAGGUGUAUAUAAAUUAUAUACAAGGAUAUCGGUCAAGCAUGAAAACAUGAGGAUCACCCAUGUUAAGGCAU
apparent Kd [3]: 7.57 nM | apparent Kd [4]: 6.36 nM

AACAGUACAGGAUAUACAUGAGGAUCACCCAUGUGAGAAUUAAGUGGCGUACCACUAAGUAGAAGGGUACUGGA
apparent Kd [1]: 51.6 nM | apparent Kd [2]: 151 nM

CGUACUCAAGUGAGGAUAUUGUCUCGGAUACGAAACAAGAAGGCACAUGAGGAUCACCCAUGUAGAGAGUACGA
apparent Kd [1]: 16.2 nM | apparent Kd [2]: 14.3 nM

AGCUAGUGAGGAUAUACGAACAUGUCAAAAGACGUGAAAUAACAUGAGGAUCACCCAUGUAGAAGGCACUAGCA
apparent Kd [1]: 19.2 nM | apparent Kd [2]: 16.7 nM

UUUAUAAAGAAAGGAUAUAGUAUAAUAAUUUAAUUAGAAGGUUCACACAUGAGGAUCACCCAUGUAUGAGGAUCACCCAUGUAU
apparent Kd [1]: 35.2 nM | apparent Kd [2]: 29.1 nM

CUCUUACAUGAGGAUCACCCAUGUGUUGUCGUGGGAGGAUAUCCUGGUUCGGUGGCGUUGGGAGAAGGCCUAUGUC
apparent Kd [3]: 722 nM | apparent Kd [4]: 242 nM

ACGGAGACACAAAUGUUCCACGGUGCAGAAGGGUCCCUCACAUGAGGAUCACCCAUGUAACUCGGACAGGAUAUGCUCCUGGGA
apparent Kd [3]: 135 nM | apparent Kd [4]: 9.78 nM

CGGACAAUGCCCGAGACAUGAGGAUCACCCAUGUUAGCAGCACAGGAUAUCAUGUUUUGUAAAGGUGAGAAGGGUGAUUGCAUC
apparent Kd [3]: 102 nM | apparent Kd [4]: 68.2 nM

UGGUACUAGGGAGGAUAUGGGAAGAUACAUGAGGAUCACCCAUGUUUAAGAAUGCCGAGAGGCAACUAGAAGGCCCUAGUUCCU
apparent Kd [3]: 390 nM | apparent Kd [4]: 19.5 nM

AGAUGGCGAGGAUAUACAUGAGGAUCACCCAUGUGAGAGAAUAAAGUGAGGAAGAAAAGUAGAAGGCGCUGUCA
apparent Kd [1]: 59.4 nM | apparent Kd [2]: 264 nM

AAACAACAUGAGGAUCACCCAUGUAAGGAUAUGCGAGUUGGGUCAACGAAGGUUGAAGGCAGAAGGUAUAGGGU
apparent Kd [1]: 58.5 nM | apparent Kd [2]: 50.4 nM

GCCAGCGCAUGAGGAUAUGCUCCCGUUUCGGGAGCAGAAGGCAUGUCAUAAGACAUGAGGAUCACCCAUGUAGUCAAGAUGGCA
apparent Kd [3]: 340 nM | apparent Kd [4]: 15.7 nM

AGUGUGUGGCAGGAUAUGCGAUUUGUCGGUGAAGCAGAAGGGUCUACAUGAGGAUCACCCAUGUGUGCGGUUGA
apparent Kd [1]: 141 nM | apparent Kd [2]: 381 nM

UUAAAUCGAAACAUGAGGAUCACCCAUGUGUUGUGAUUAAUAUAGGAUAUGUGUAUACUUUUAUGACAGAAGGAUGAUAAUACU
apparent Kd [3]: 12.3 nM | apparent Kd [4]: 10.7 nM

AACAAACAUGAGGAUCACCCAUGUCAGGAUAUGCACAAACAAACAAACAAACAAGCAAGCAGAAGGGACACAAC
apparent Kd [1]: 21.7 nM | apparent Kd [2]: 39.7 nM

CUCAAACAUGAGGAUCACCCAUGUGUUGUCAUGGGAGGAUAUCUAAGUUCGUUGUAGUCGGGAGAAGGCCUAUGUC
apparent Kd [3]: 134 nM | apparent Kd [4]: 47.2 nM

CUUUUGUGAGGAUAUUAGUAGUAAACGAACAAAAUUAUUACUGAGAAGGCACAUGAGGAUCACCCAUGUUCCUC
apparent Kd [1]: 46 nM | apparent Kd [2]: 575 nM

CCGCCCUGAGGAUAUCCACCCUCAUACAUGAGGAUCACCCAUGUUCACCCUUGGGUUCCCGGAGAAGGCAGUUUUC
apparent Kd [1]: 306 nM | apparent Kd [2]: 521 nM

UUUUAACAGUCAGGAUAUGUAACGCACAACGGCGCAGAAGGGACAUGAGGAUCACCCAUGUUAUGGUUCUGGUACUAUGACGUU
apparent Kd [1]: 18.8 nM | apparent Kd [2]: 23.1 nM

UGAAAUCAUGUAGGAUAUGCAUGGCGAAGCUACGCAGAAGGACAUGAGGAUCACCCAUGUUAAAGCUACCGGAUACGGUGGCAA
apparent Kd [1]: 192 nM | apparent Kd [2]: 156 nM

UCGAUGCUAGGAUAUACGUAUACCUCCACCGUUGAUUCCUAACAUGAGGAUCACCCAUGUAGAAGGAGCAUCUA
apparent Kd [1]: 23.8 nM | apparent Kd [2]: 23.6 nM

UCGACGAAAGUCGAACGAUGUAGCAGAAGGACAUGAGGAUCACCCAUGUCAGCUGUAACAGCCAUGUAGGAUAUGCUACAUCGA
apparent Kd [1]: 3.96 nM | apparent Kd [2]: 5.54 nM

GGGUACAUCGGAGGAUAUCAUGUAAAUACAUGAGGAUCACCCAUGUCGAUGGAGACGUCGGAGAUUGAGAAGGCCGAUGUACCG
apparent Kd [3]: 91 nM | apparent Kd [4]: 7.8 nM

AUAUAUAUAAAGAAGGUGCCAGCGAGAGCUGCACAUGAGGAUCACCCAUGUUGUCGGUGACGACGCAAGGAUAUUUAUAUAUAU
apparent Kd [3]: 31.6 nM | apparent Kd [4]: 7.28 nM

GAAUAAUUGAUCCUUUUUUAUUACAUGAGGAUCACCCAUGUGCAGGAUAUCGAUUGUUUUAGUUUCGAGAAGGGCAAGAACUGU
apparent Kd [1]: 219 nM | apparent Kd [2]: 255 nM
